The values that follow come from publication PMC7127107 (Bioorganic & Medicinal Chemistry, 2013).

Bounds are passed on as bounds.

One may read the CC50 as the concentration that lowers cell viability or growth by half. The IC50 is the concentration that gives 50% inhibition.

Series [1] can be described thus: Cytotoxicity in Vero cells. Type of series: cell-based. The conditions noted are these: African green monkey. An outline of the steps:
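Vero cells were seeded at 1 × 10^5 cells/well and grown for 48 h. They were then exposed for 72 h to twofold serial dilutions of test compound (5–600 μg/mL or μM). MTT was added for 4 h at 37 °C, and formazan was dissolved in 0.04 M HCl–isopropanol. Absorbance was read at 540 nm minus 655 nm background. CC50 came from regression analysis; experiments were run three times.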

For series [2], the system named is PEDV SM98 strain. Description: Simultaneous-treatment antiviral assay. Type of series: cell-based, porcine epidemic diarrhea virus. Conditions: for IC50: Porcine epidemic diarrhea virus, Vero, read-out: Simultaneous-treatment IC50; for selectivity ratio at 72 h: African green monkey, Vero cells infected with PEDV SM98 strain. An outline of the steps: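 Test compound at various concentrations was premixed with PEDV SM98 (MOI 0.01) for 1 h at 4 °C. The mixture was put on near-confluent Vero monolayers (1 × 10^5 cells/well) for 1 h with occasional rocking, then replaced with fresh medium; triplicate wells. After 72 h, MTT was read (4 h, 37 °C; A540 minus 655 nm). IC50 came from regression analysis, and SI = CC50/IC50.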

Series [3] relates to PEDV SM98 strain. Description: Post-treatment antiviral assay. Type of series: cell-based, porcine epidemic diarrhea virus. The conditions noted are these: for IC50: Porcine epidemic diarrhea virus, Vero, read-out: Post-treatment IC50. An outline of the steps: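 Near-confluent Vero monolayers (1 × 10^5 cells/well) were infected with PEDV SM98 at MOI 0.01 for 1 h with occasional rocking. Inoculum was replaced by EMEM containing test compound (1–200 μM), in triplicate. After 72 h, viability was read by MTT (4 h, 37 °C; A540 minus 655 nm). IC50 came from regression analysis, and SI = CC50/IC50.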

In series [4] the test system is PEDV (SM98 strain). Description: Hemagglutination inhibition. Type of series: cell-based, porcine epidemic diarrhea virus. The conditions noted are these: 4 HAU PEDV, rabbit RBCs, 1 h room temperature. In outline:
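PEDV at 4 HAU was mixed with an equal volume of twofold serial dilutions of test compound in PBS (pH 7.4), with PBS alone as negative control, for 1 h at 4 °C. The mixture was combined with an equal volume of 1% rabbit RBC suspension and incubated 1 h at room temperature. Experiments were run three times.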

For series [5], the system named is PEDV (SM98 strain). Nature of the series: Confocal immunofluorescence imaging of PEDV-infected Vero cells. In kind it is cell-based, porcine epidemic diarrhea virus. The conditions noted are these: 30 μM, 24 h.
The test system of series [6] is PEDV. Description: Western blot of viral spike. Type of series: cell-based, porcine epidemic diarrhea virus. In outline: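 Vero cells at about 90% confluence were infected with PEDV at MOI 0.01 for 1 h, then cultured with 30 μM test compound or 0.5% DMSO. Cells were harvested at 6, 12, 18 and 24 h and lysed, and proteins were separated on Bis–Tris gels and blotted to nitrocellulose. Blots were probed with anti-S antibody (12 h, 4 °C) and HRP secondary, then developed by chemiluminescence; GAPDH served as loading control.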

Series [7] has as its system PEDV. Nature of the series: Quantitative real-time RT-PCR of intracellular viral RNA. In kind it is cell-based, porcine epidemic diarrhea virus. A general note: Quantitative PCR measures a nucleic acid by following its amplification.

On to `Oc1cc(O)cc(O)c1` [Compound 1, phloroglucinol], for which the CC50 at 72 h in series [1] was 374 ± 4 µM. Besides, the IC50 in the series on PEDV SM98 strain [2] and in the series on PEDV SM98 strain [3] was above 200 µM throughout. The “Simultaneous-treatment IC50” value in the series on PEDV SM98 strain [2] (mixed with virus 0.01 MOI 1 h at 4 °C, Vero cells, 72 h) is on record as “did not show significant inhibitory effects”.
In the case of `Oc1cc(O)cc(Oc2c(O)cc(O)c3c2Oc2c(O)cc(O)cc2O3)c1` [Compound 2, eckol], it took 388.3 ± 2.6 µM to reach half-maximal cytotoxicity in series [1] (CC50 at 72 h). The “Minimum concentration that completely inhibited viral hemagglutination” value with PEDV (SM98 strain) [4] (listed as eckol (2)) was in the range of 3.8 to 5.4 µM. Besides, the selectivity ratio at 72 h in the series on PEDV SM98 strain [2] is 17.2. For the same compound, the values for the IC50 in the series with PEDV SM98 strain [2] and with PEDV SM98 strain [3] were 22.5 ± 2.2 µM and above 200 µM, respectively.
Regarding `Oc1cc(O)cc(Oc2c(O)cc(O)c3c2Oc2c(O)cc(Oc4c(O)cc(Oc5c(O)cc(O)c6c5Oc5c(O)cc(O)cc5O6)cc4O)cc2O3)c1` [Compound 5, dieckol], in the series with PEDV (SM98 strain) [5], the “Number of fluorescence-positive, PEDV-infected cells” value is “reduced the number of fluorescence-positive, PEDV-infected cells”. The CC50 at 72 h in series [1] is 490.6 ± 1.6 µM. Moreover, in the series with PEDV (SM98 strain) [4] (listed as dieckol (5)), the “Minimum concentration that completely inhibited viral hemagglutination” value fell in the range of 3.8 to 5.4 µM. Further, the “Synthesis of viral proteins, late stage” value in the series with PEDV [6] (30 μM, 18 and 24 h) is given as “strongly inhibited”. Besides, the “Synthesis of viral proteins (S protein)” value in the series with PEDV [6] (5–50 μM, 24 h post-infection) is “inhibited the synthesis of viral proteins”. Besides, the selectivity ratio at 72 h with PEDV SM98 strain [2] was found to be 29.5; in the series with PEDV SM98 strain [3] (African green monkey, Vero cells infected with PEDV SM98 strain), 33.6. In addition, the 50% inhibitory concentration (IC50) with PEDV SM98 strain [2] stood at 16.6 ± 3 µM; in the series on PEDV SM98 strain [3], 14.6 ± 1.3 µM. For the same compound, in the series on PEDV [7] (30 μM, 6 and 12 h after infection), the “Viral RNA levels, early stage” value is given as “largely unchanged”. Further, in the series with PEDV [7] (30 μM, 18 and 24 h after infection, vs untreated/infected cells (0.5% DMSO)), the “Viral RNA levels, late stage” value is on record as “markedly decreased”. The “Viral RNA levels relative to vehicle-treated cells” value with PEDV [7] (50 μM, 24 h after infection, ORF3 gene normalized to GAPDH) was 30–40%. In the series on PEDV [7] (5–50 μM, 24 h after infection), the “Effect on viral RNA levels” value is given as “significantly reduced viral RNA levels in dose-dependent manner”.
